# Measured values: ChEMBL document CHEMBL1123645, “Phenylephrine derivatives as leukotriene D4 antagonists” (J Med Chem, 1987)
# Calls of active or inactive are those of the source. The calls are words filed in the database; no cut-off is given here.
# Columns and labels:
# [1] = molecular target: Cysteinyl leukotriene receptor (Homo sapiens) (UniProt Q9Y271+Q9NS75); assay: Inhibition of Ovalbumin (OA) induced bronchospasm in the guinea pig when administered intraduodenally (50 mg/kg); format: functional, organism-based; conditions: Cavia porcellus; target entry is the homologue from another species
# Outline: (§1)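 Guinea pig bronchoconstriction induced by LTD4 or by ovalbumin. Antagonist was given intraduodenally 10 min before the agonist. […] Single-dose lines give percent inhibition at the stated id dose.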
# Cavia porcellus [2] = assay: Antagonist activity was determined by the ability to inhibit of ovalbumin induced bronchospasm when administered per orally; format: functional; conditions: po
# Outline: (§2)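 Guinea pig bronchoconstriction induced by LTD4 or by ovalbumin. Antagonist was dosed orally to awake animals 120 min before the agonist, which is 95 min before anesthetic. […] Single-dose lines give percent inhibition at the stated oral dose.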
# Cavia porcellus [3] = assay: Inhibition of Ovalbumin (OA) induced bronchospasm in the guinea pig when administered perorally (50 mg/kg); format: functional; outline: as §2
# Cavia porcellus [4] = assay: Antagonist activity was determined by the ability to inhibit of ovalbumin induced bronchospasm when administered intraduodenally; format: functional; conditions: intraduodenal; outline: as §1
# Cavia porcellus [5] = assay: Relative inhibitory potency against LTD4 (leukotriene D4) induced bronchospasm when administered intraduodenally; format: functional
# Cavia porcellus [6] = assay: Relative inhibitory potency against LTD4 (leukotriene D4) induced bronchospasm when administered per orally; format: functional
# Cavia porcellus [7] = assay: Relative inhibitory potency against ovalbumin induced bronchospasm when administered intraduodenally; format: functional
# Cavia porcellus [8] = assay: Relative inhibitory potency against ovalbumin induced bronchospasm when administered per orally; format: functional
# Cavia porcellus [9] = assay: Antagonist activity was determined by the ability to inhibit of LTD4 (leukotriene D4) induced bronchospasm when administered intraduodenally; format: functional; conditions: intraduodenal; outline: as §1
# Cavia porcellus [10] = assay: Antagonist activity was determined by the ability to inhibit of LTD4 (leukotriene D4) induced bronchospasm when administered per orally; format: functional; conditions: po; outline: as §2
# Cavia porcellus [11] = species on record: Cavia porcellus; assay: Antagonist activity towards LTD4-induced contraction of isolated guinea pig; format: functional
# Outline: (§3)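 Guinea pig tracheal spirals stretched to near-optimal length and equilibrated 1.5 h, washed every 15 min. Indomethacin (5 μM) was present in all tissues. Cumulative LTD4 dose-response curves were recorded isometrically via force transducers. Paired proximal/distal strips from one animal got solvent control or drug. Values are negative log, mean ± SEM, and were compared by Student's t test.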
# Cavia porcellus [12] = species on record: Cavia porcellus; assay: relative potency antagonist on LTD4-induced contraction of isolated guinea pig trachea; format: functional; outline: as §3
# Cavia porcellus [13] = assay: Inhibition of LTD4 (leukotriene) induced bronchospasm in the guinea pig when administered intraduodenally at 25 mg/kg
# Cavia porcellus [14] = assay: Inhibition of LTD4 (leukotriene) induced bronchospasm in the guinea pig when administered intraduodenally (50 mg/kg) NA means not active; format: functional, organism-based; outline: as §1
# Cavia porcellus [15] = assay: Inhibition of LTD4 (leukotriene) induced bronchospasm in the guinea pig when administered intraduodenally (50 mg/kg)
# Cavia porcellus [16] = assay: Inhibition of Ovalbumin (OA) induced bronchospasm in the guinea pig when administered perorally (50 mg/kg); NA means not active,<10%inhibition; format: functional, organism-based; outline: as §2
# Cavia porcellus [17] = assay: Inhibition of LTD4 (leukotriene) induced bronchospasm in the guinea pig when administered perorally (50 mg/kg)
# Cavia porcellus [18] = assay: Inhibition of Ovalbumin (OA) induced bronchospasm in the guinea pig when administered intraduodenally at 25 mg/kg; format: functional; conditions: route intraduodenal; outline: as §1
# Cavia porcellus [19] = assay: Inhibition of Ovalbumin (OA) induced bronchospasm in the guinea pig when administered intraduodenally at 25 mg/kg; NA means not active; format: functional, organism-based; design: dose 25 mg/kg; outline: as §1
# Cavia porcellus [20] = assay: Inhibition of LTD4 (leukotriene) induced bronchospasm in the guinea pig when administered intraduodenally (50 mg/kg); format: functional; outline: as §1
# Cavia porcellus [21] = assay: Inhibition of LTD4 (leukotriene) induced bronchospasm in the guinea pig when administered perorally (25 mg/kg), A minus(-)number indicates potentiation.; NA means not active; format: functional, organism-based; outline: as §2
# Cavia porcellus [22] = assay: Inhibition of LTD4 (leukotriene) induced bronchospasm in the guinea pig when administered perorally (50 mg/kg); remark: listed apart in the source
# Cavia porcellus [23] = assay: Inhibition of Ovalbumin (OA) induced bronchospasm in the guinea pig when administered intraduodenally (50 mg/kg); NA means not active; format: functional, organism-based; outline: as §1
# Cavia porcellus [24] = assay: Inhibition of LTD4 (leukotriene) induced bronchospasm in the guinea pig when administered intraduodenally (50 mg/kg); Not active; format: functional, organism-based; outline: as §1
# Chain of Cysteinyl leukotriene receptor (Homo sapiens) (Q9NS75 whole entry, looked up): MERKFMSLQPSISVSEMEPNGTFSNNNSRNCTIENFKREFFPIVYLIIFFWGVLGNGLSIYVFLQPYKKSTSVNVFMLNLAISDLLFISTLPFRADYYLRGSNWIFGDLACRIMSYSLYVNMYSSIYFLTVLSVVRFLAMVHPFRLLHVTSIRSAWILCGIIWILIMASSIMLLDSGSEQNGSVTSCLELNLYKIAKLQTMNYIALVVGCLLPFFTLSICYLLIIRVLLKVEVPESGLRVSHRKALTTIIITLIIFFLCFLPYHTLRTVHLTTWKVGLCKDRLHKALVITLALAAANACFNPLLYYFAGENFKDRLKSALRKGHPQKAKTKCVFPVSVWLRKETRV
# Chain of Cysteinyl leukotriene receptor (Homo sapiens) (Q9Y271 whole entry, looked up): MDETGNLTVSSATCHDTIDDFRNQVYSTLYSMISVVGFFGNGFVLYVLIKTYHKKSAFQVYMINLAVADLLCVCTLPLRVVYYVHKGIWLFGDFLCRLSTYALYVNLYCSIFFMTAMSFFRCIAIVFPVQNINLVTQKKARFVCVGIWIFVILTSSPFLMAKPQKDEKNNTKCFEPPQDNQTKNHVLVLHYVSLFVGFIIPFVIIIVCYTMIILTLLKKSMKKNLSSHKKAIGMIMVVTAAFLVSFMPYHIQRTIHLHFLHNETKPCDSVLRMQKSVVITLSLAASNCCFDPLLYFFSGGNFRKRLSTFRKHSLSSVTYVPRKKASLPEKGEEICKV
compound,measurement,setting,value
CCN(CC)C(=O)N(C)C[C@H](O)c1cccc(OCc2ccc3ccccc3n2)c1,inhibition,[1],75%
same,ED50,Cavia porcellus [2],55 mg/kg
same,Inhibition,Cavia porcellus [3],25%
same,ED50,Cavia porcellus [4],20 mg/kg
same,Potency,Cavia porcellus [5],1.5
same,Potency,Cavia porcellus [6],1.8
same,Potency,Cavia porcellus [7],1.1
same,Potency,Cavia porcellus [8],1.4
same,ED50,Cavia porcellus [9],9 mg/kg
same,ED50,Cavia porcellus [10],56 mg/kg
same,pkB,Cavia porcellus [11],5.22
same,Potency,Cavia porcellus [12],23
CCOC(=O)NCC(O)c1cccc(OCc2ccc3ccccc3n2)c1 (configuration not stated),inhibition,Cavia porcellus [13],36%
C#CCN(C)C[C@H](O)c1cccc(OCc2ccc3ccccc3n2)c1,inhibition,Cavia porcellus [13],41%
CN1CC(c2cccc(OCc3nc4ccccc4s3)c2)OC1=O (configuration not stated),inhibition,Cavia porcellus [14],inactive
c1cc(OCc2ccc3ccccc3n2)cc(C2CN=C(c3cccs3)O2)c1 (configuration not stated),inhibition,Cavia porcellus [15],41%
COC(=O)C1CCCN1C(=O)N(C)C[C@H](O)c1cccc(OCc2ccc3ccccc3n2)c1 (some centres not stated),inhibition,[1],23%
same,inhibition,Cavia porcellus [15],71%
CCN(CC)C(=O)N(C)C[C@H](O)c1cccc(OCc2nc3ccccc3n2C)c1,inhibition,[1],84%
same,inhibition,Cavia porcellus [16],inactive
same,inhibition,Cavia porcellus [17],38%
same,inhibition,Cavia porcellus [15],77%
CN(C[C@H](O)c1cccc(OCc2ccc3ccccc3n2)c1)C(=O)c1ccncc1,inhibition,Cavia porcellus [15],31%
c1ccc(C2=NCC(c3cccc(OCc4ccc5ccccc5n4)c3)O2)nc1 (configuration not stated),inhibition in vivo at 25 mg/kg,Cavia porcellus [18],87%
same,inhibition,Cavia porcellus [15],92%
CCC1=NCC(c2cccc(OCc3ccc4ccccc4n3)c2)O1 (configuration not stated),inhibition,Cavia porcellus [19],inactive
same,inhibition,Cavia porcellus [15],80%
CNC(=O)N(C)CC(O)c1cccc(OCc2ccc3ccccc3n2)c1 (configuration not stated),inhibition in vivo at 25 mg/kg,Cavia porcellus [18],95%
same,pInhibition,Cavia porcellus [20],92%
c1ccc(C2=NCC(c3cccc(OCc4ccc5ccccc5n4)c3)O2)cc1 (configuration not stated),inhibition,Cavia porcellus [13],11%
CCN(CC)C(=O)N(C)C[C@H](O)c1cccc(OCc2nc3ccccc3s2)c1,inhibition,[1],36%
same,Inhibition,Cavia porcellus [3],41%
same,inhibition,Cavia porcellus [15],59%
CCNC(=O)N(C)CC(O)c1cccc(OCc2ccc3ccccc3n2)c1 (configuration not stated),Inhibition,Cavia porcellus [3],46%
same,inhibition,Cavia porcellus [21],inactive
same,inhibition,Cavia porcellus [15],82%
CN(C)C(=O)N(C)C[C@H](O)c1cccc(OCc2ccc3ccccc3n2)c1,inhibition,Cavia porcellus [17],15%
same,inhibition,Cavia porcellus [22],15%
same,inhibition,Cavia porcellus [15],93%
CN(C)S(=O)(=O)N(C)C[C@H](O)c1cccc(OCc2ccc3ccccc3n2)c1,inhibition,Cavia porcellus [23],inactive
same,inhibition,Cavia porcellus [17],33%
same,inhibition,Cavia porcellus [15],56%
CN(C[C@H](O)c1cccc(OCc2ccc3ccccc3n2)c1)C(=O)N(c1ccccc1)c1ccccc1,inhibition,Cavia porcellus [15],21%
CN1CC(c2cccc(OCc3ccc4ccccc4n3)c2)OC1=S (configuration not stated),inhibition,Cavia porcellus [24],inactive
c1cc(OCc2ccc3ccccc3n2)cc(C2CN=C(c3ccncc3)O2)c1 (configuration not stated),inhibition,Cavia porcellus [22],inactive
same,inhibition,Cavia porcellus [13],77%
CCN(CC)C(=O)N(CC)C[C@H](O)c1cccc(OCc2ccc3ccccc3n2)c1,inhibition,Cavia porcellus [15],34%
